Experiment [1] deals with T1, von Hippel-Lindau disease tumor suppressor/1-phosphatidylinositol 3-phosphate 5-kinase (Homo sapiens) (UniProt Q9Y2I7+P40337). The experiment is described as follows: PROTAC activity at VHL/PIKfyve in human VCaP cells assessed as induction of PIKfyve degradation at 1 uM incubated for 24 hrs by immunoblot analysis. The format is cell-based. The gist of the method: (§1)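 VCaP cells treated 24 h at 0.1 or 1.0 µM; percent PIKfyve degradation determined by immunoblotting.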
For orientation: A western blot detects proteins with antibodies after separation by electrophoresis.

Experiment [2] has as its target T1, von Hippel-Lindau disease tumor suppressor/1-phosphatidylinositol 3-phosphate 5-kinase (Homo sapiens). The experiment is described as follows: PROTAC activity at VHL/PIKfyve in human VCaP cells assessed as induction of PIKfyve degradation at 0.1 uM incubated for 24 hrs by immunoblot analysis. In kind it is cell-based. The gist of the method: as §1
Experiment [3] relates to VCaP. Description: Antiproliferative activity against human VCaP cells assessed as inhibition of cell proliferation incubated for 2 weeks by crystal violet staining based analysis. Conditions: 336 h. In kind it is functional. The gist of the method: (§2)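 VCaP cells exposed either 24 h then washed and chased 2 weeks in compound-free medium, or continuously for 2 weeks; long-term viability visualized by crystal violet staining; IC50 calculated for each condition.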

Experiment [4] concerns VCaP. Description: Inhibition of autophagy in human VCaP cells assessed as increase in LC3A/B expression at 100 to 300 nM incubated for 4 hrs followed by culturing in compound-free medium for 72 hrs by immunoblot analysis. The format is functional, cell-based. The note with it: dose 100-300 nM. The gist of the method: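 VCaP cells treated 4 h, compounds removed, cultured 72 h in compound-free medium; whole cell lysates immunoblotted for PIKfyve, LC3A/B and GAPDH (RIPA lysis, 4–12% Bis-Tris gels, PVDF, ECL).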

For experiment [5], the system named is DU-145. The experiment is described as follows: Induction of massive cytoplasmic vacuolization in human RFP-labeled DU-145 cells incubated for 24 hrs. In kind it is functional, cell-based. The note with it: dose 100-3000 nM. The gist of the method:
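RFP-labeled DU145 cells treated 24 h (300 nM shown); vacuole area per cell quantified from images.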

For experiment [6], the system named is VCaP. Description: Antiproliferative activity against human VCaP cells assessed as inhibition of cell proliferation incubated for 24 hrs followed by culturing in compound-free medium for 2 weeks by crystal violet staining based analysis. The format is functional. The gist of the method:
as §2

The subject of experiment [7] is DU-145. The experiment is described as follows: Induction of massive cytoplasmic vacuolization in human RFP-labeled DU-145 cells at 300 nM incubated for 4 hrs. In kind it is functional, cell-based.
Experiment [8] deals with T1, von Hippel-Lindau disease tumor suppressor/1-phosphatidylinositol 3-phosphate 5-kinase (Homo sapiens). Description: PROTAC activity at VHL/PIKfyve in human VCaP cells assessed as induction of PIKfyve degradation at 100 to 300 nM incubated for 4 hrs followed by culturing in compound-free medium for 72 hrs by immunoblot analysis. The format is cell-based. Conditions: dose 100-300 nM.

Experiment [9] relates to VCaP. The experiment is described as follows: Antiproliferative activity against human VCaP cells assessed as inhibition of cell proliferation incubated for 4 hrs followed by culturing in compound-free medium for 2 weeks by crystal violet staining based analysis. In kind it is functional. The gist of the method:
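VCaP cells treated 4 h, compound removed, then cultured 2 weeks in drug-free medium; long-term viability by crystal violet staining.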

Activity calls are given as the source filed them. No cut-off for these calls is given here.

T1 sequence (P40337 whole entry partner): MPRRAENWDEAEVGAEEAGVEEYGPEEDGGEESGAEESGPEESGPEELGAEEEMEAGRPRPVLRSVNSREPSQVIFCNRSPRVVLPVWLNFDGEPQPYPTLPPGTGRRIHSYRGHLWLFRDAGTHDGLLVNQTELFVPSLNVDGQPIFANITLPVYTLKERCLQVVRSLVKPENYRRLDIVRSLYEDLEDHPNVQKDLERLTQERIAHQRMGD
T1 sequence (Q9Y2I7 2-2098 limits assumed): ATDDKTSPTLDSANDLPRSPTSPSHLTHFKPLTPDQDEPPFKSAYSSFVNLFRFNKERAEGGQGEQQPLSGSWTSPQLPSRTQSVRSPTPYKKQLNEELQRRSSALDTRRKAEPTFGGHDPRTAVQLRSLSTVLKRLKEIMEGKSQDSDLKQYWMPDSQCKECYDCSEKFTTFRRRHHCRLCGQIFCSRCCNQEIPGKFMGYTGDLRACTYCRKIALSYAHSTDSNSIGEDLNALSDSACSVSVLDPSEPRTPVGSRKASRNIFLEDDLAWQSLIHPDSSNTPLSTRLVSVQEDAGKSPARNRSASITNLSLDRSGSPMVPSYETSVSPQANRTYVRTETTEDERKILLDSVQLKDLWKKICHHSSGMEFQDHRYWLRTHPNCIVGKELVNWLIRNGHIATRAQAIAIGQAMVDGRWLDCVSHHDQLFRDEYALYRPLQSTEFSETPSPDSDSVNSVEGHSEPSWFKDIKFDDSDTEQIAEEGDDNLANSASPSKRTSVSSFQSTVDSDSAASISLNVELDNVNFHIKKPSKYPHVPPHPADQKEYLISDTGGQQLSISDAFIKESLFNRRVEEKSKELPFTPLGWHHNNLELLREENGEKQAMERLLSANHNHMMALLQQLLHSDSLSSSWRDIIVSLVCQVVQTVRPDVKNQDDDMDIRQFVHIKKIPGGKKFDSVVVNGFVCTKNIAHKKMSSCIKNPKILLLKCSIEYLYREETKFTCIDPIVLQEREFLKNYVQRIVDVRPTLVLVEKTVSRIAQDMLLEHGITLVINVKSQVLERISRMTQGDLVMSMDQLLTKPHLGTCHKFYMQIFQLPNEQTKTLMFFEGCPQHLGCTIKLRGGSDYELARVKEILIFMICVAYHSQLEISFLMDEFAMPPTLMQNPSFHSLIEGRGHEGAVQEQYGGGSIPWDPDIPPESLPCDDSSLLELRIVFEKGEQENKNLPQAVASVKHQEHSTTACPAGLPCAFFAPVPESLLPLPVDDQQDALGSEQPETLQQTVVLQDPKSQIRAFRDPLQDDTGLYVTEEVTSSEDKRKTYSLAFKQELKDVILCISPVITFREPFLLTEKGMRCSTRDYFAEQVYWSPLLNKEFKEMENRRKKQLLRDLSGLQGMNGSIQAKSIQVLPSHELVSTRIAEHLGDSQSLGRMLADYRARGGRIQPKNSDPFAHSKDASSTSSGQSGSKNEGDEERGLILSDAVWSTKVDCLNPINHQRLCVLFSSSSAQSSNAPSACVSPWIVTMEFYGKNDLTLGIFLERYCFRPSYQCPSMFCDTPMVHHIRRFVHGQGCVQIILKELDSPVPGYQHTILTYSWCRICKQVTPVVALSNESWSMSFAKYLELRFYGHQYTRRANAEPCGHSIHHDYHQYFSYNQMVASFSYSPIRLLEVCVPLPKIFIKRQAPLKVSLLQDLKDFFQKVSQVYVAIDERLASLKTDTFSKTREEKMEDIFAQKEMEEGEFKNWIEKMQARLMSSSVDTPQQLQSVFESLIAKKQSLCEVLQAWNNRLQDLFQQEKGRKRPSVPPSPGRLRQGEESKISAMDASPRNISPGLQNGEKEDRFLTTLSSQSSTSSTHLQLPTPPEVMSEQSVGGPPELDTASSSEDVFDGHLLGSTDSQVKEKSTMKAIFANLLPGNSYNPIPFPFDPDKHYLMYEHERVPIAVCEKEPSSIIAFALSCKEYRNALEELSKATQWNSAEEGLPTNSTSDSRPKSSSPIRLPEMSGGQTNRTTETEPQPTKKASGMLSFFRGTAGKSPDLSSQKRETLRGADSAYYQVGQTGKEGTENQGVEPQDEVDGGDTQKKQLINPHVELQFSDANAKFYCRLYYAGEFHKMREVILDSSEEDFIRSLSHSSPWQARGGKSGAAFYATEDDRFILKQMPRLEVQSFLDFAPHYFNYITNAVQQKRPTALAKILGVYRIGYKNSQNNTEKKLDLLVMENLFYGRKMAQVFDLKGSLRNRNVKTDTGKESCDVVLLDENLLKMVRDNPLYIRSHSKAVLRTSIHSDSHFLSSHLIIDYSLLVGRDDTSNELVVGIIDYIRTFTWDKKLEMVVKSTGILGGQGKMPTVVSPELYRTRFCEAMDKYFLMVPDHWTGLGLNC

Consider `Cc1cccc(/C=N/Nc2cc(N3CCOCC3)nc(OCCc3ccc(NC(=O)CCCCCCCC(=O)N[C@H](C(=O)N4C[C@H](O)C[C@H]4C(=O)NCc4ccc(-c5scnc5C)cc4)C(C)(C)C)cc3)n2)c1`, for which the figures for the Activity in experiment [1] and in [2] were 92% and 84%, respectively.
The like results for `Cc1cccc(/C=N/Nc2cc(N3CCOCC3)nc(OCCNC(=O)CCCCCCCCCCC(=O)N[C@H](C(=O)N3C[C@H](O)C[C@H]3C(=O)NCc3ccc(-c4scnc4C)cc3)C(C)(C)C)n2)c1` were, in that order, 21% and 67%.
Turning to `Cc1cccc(/C=N/Nc2cc(N3CCOCC3)nc(OCCc3ccccn3)n2)c1` [APILIMOD], the IC50 in experiment [3] was found to be 254 nM; in experiment [6], 1190 nM. In addition, in experiment [4], the inhibition result is “inactive”. Also, the Activity entry in [5] was “Dose-Dependent Effect”. Further, in [7], the result was Active.
Consider `Cc1cccc(/C=N/Nc2cc(N3CCOCC3)nc(OCCNC(=O)CCCCC(=O)N[C@H](C(=O)N3C[C@H](O)C[C@H]3C(=O)NCc3ccc(-c4scnc4C)cc3)C(C)(C)C)n2)c1`, for which the figures for the Activity in experiment [1] and in experiment [2] were 10% and 0%, respectively.
For `Cc1cccc(/C=N/Nc2cc(N3CCOCC3)nc(OCCc3ccc(NC(=O)CC(=O)N[C@H](C(=O)N4C[C@H](O)C[C@H]4C(=O)NCc4ccc(-c5scnc5C)cc4)C(C)(C)C)cc3)n2)c1`, in that order: 0% and 0%.
Take `Cc1cccc(/C=N/Nc2cc(N3CCOCC3)nc(OCCc3ccc(NC(=O)CCCCC(=O)N[C@H](C(=O)N4C[C@@H](O)C[C@H]4C(=O)NCc4ccc(-c5scnc5C)cc4)C(C)(C)C)cc3)n2)c1`: the outcome in experiment [8] was inactive. The Activity in experiment [1] and in experiment [2] was 0% each time. Also, the IC50 in [9] is greater than 3000 nM. Besides, in [4], the inhibition entry was “inactive”. For the same compound, the outcome in experiment [7] was Active.
Regarding `Cc1cccc(/C=N/Nc2cc(N3CCOCC3)nc(OCCc3ccc(NC(=O)CCCC(=O)N[C@H](C(=O)N4C[C@H](O)C[C@H]4C(=O)NCc4ccc(-c5scnc5C)cc4)C(C)(C)C)cc3)n2)c1`, the Activity in experiment [1] and in experiment [2] was 0% in each case.
Take `Cc1cccc(/C=N/Nc2cc(N3CCOCC3)nc(OCCc3ccc(NC(=O)CCCCCCCCCCC(=O)N[C@H](C(=O)N4C[C@H](O)C[C@H]4C(=O)NCc4ccc(-c5scnc5C)cc4)C(C)(C)C)cc3)n2)c1`: the Activity in [1] worked out at 3%; in [2], 48%.
The like results for `Cc1cccc(/C=N/Nc2cc(N3CCOCC3)nc(OCCc3ccc(NC(=O)CCCCCCC(=O)N[C@H](C(=O)N4C[C@H](O)C[C@H]4C(=O)NCc4ccc(-c5scnc5C)cc4)C(C)(C)C)cc3)n2)c1` were, in that order, 19% and 26%.
For `Cc1cccc(/C=N/Nc2cc(N3CCOCC3)nc(OCCc3ccc(NC(=O)CCCCCCCCCC(=O)N[C@H](C(=O)N4C[C@H](O)C[C@H]4C(=O)NCc4ccc(-c5scnc5C)cc4)C(C)(C)C)cc3)n2)c1`, in that order: 41% and 64%.
On to `Cc1cccc(/C=N/Nc2cc(N3CCOCC3)nc(OCCNC(=O)CCCCCCCC(=O)N[C@H](C(=O)N3C[C@H](O)C[C@H]3C(=O)NCc3ccc(-c4scnc4C)cc3)C(C)(C)C)n2)c1`, for which the Activity came out at 17% in experiment [1] and 30% in experiment [2].
For `Cc1cccc(/C=N/Nc2cc(N3CCOCC3)nc(OCCNC(=O)CCCCCCCCCC(=O)N[C@H](C(=O)N3C[C@H](O)C[C@H]3C(=O)NCc3ccc(-c4scnc4C)cc3)C(C)(C)C)n2)c1`, in that order: 32% and 72%.
For `Cc1cccc(/C=N/Nc2cc(N3CCOCC3)nc(OCCc3ccc(NC(=O)CCC(=O)N[C@H](C(=O)N4C[C@H](O)C[C@H]4C(=O)NCc4ccc(-c5scnc5C)cc4)C(C)(C)C)cc3)n2)c1`, in that order: 8% and 0%.
Turning to `Cc1cccc(/C=N/Nc2cc(N3CCOCC3)nc(OCCc3ccc(NC(=O)CCCCCCCCC(=O)N[C@H](C(=O)N4C[C@H](O)C[C@H]4C(=O)NCc4ccc(-c5scnc5C)cc4)C(C)(C)C)cc3)n2)c1`, the Activity in experiment [1] was 45%; in [2] it was 81%.
For `Cc1cccc(/C=N/Nc2cc(N3CCOCC3)nc(OCCNC(=O)CCCCCCCCC(=O)N[C@H](C(=O)N3C[C@H](O)C[C@H]3C(=O)NCc3ccc(-c4scnc4C)cc3)C(C)(C)C)n2)c1`, in that order: 31% and 32%.
The like results for `Cc1cccc(/C=N/Nc2cc(N3CCOCC3)nc(OCCc3ccc(NC(=O)CCCCCC(=O)N[C@H](C(=O)N4C[C@H](O)C[C@H]4C(=O)NCc4ccc(-c5scnc5C)cc4)C(C)(C)C)cc3)n2)c1` were, in that order, 75% and 90%.
In the case of `Cc1cccc(/C=N/Nc2cc(N3CCOCC3)nc(OCCNC(=O)CCC(=O)N[C@H](C(=O)N3C[C@H](O)C[C@H]3C(=O)NCc3ccc(-c4scnc4C)cc3)C(C)(C)C)n2)c1`, the Activity in experiment [1] and in [2] was 0% in each case.
`Cc1cccc(/C=N/Nc2cc(N3CCOCC3)nc(OCCNC(=O)CCCC(=O)N[C@H](C(=O)N3C[C@H](O)C[C@H]3C(=O)NCc3ccc(-c4scnc4C)cc3)C(C)(C)C)n2)c1`: the Activity in [1] and in [2] was 0% in each case.
With `Cc1cccc(/C=N/Nc2cc(N3CCOCC3)nc(OCCc3ccc(NC(=O)CCCCC(=O)N[C@H](C(=O)N4C[C@H](O)C[C@H]4C(=O)N[C@@H](C)c4ccc(-c5scnc5C)cc4)C(C)(C)C)cc3)n2)c1`, the Activity in experiment [1] turned out to be 44%; in [2], 47%.
For `Cc1cccc(/C=N/Nc2cc(N3CCOCC3)nc(OCCNC(=O)CCCCCC(=O)N[C@H](C(=O)N3C[C@H](O)C[C@H]3C(=O)NCc3ccc(-c4scnc4C)cc3)C(C)(C)C)n2)c1`, in that order: 0% and 3%.
`Cc1cccc(/C=N/Nc2cc(N3CCOCC3)nc(OCCNC(=O)CC(=O)N[C@H](C(=O)N3C[C@H](O)C[C@H]3C(=O)NCc3ccc(-c4scnc4C)cc3)C(C)(C)C)n2)c1`: the Activity in [1] and in [2] was 0% each time.
Turning to `Cc1cccc(/C=N/Nc2cc(N3CCOCC3)nc(OCCNC(=O)CCCCCCC(=O)N[C@H](C(=O)N3C[C@H](O)C[C@H]3C(=O)NCc3ccc(-c4scnc4C)cc3)C(C)(C)C)n2)c1`, the Activity in experiment [1] is 51%; in [2] it was 0%.

The term IC50 denotes the concentration needed to halve the response being measured.

Values taken from ChEMBL document CHEMBL5321284, “Discovery of a First-in-Class Degrader for the Lipid Kinase PIKfyve” (J Med Chem, 2023).
